Laboratory results published in article PMC4636097 (Drug Design, Development and Therapy, 2015).

Key:
[1] = tested on: pooled HLMs (human liver microsomes); test: Kinetics of OMT metabolism; type: in vitro ADME; conditions: pooled HLM, formation of MT, biphasic metabolism equation
[2] = tested on: pooled HIMs (human intestinal microsomes); test: Kinetics of OMT metabolism; type: in vitro ADME; conditions: pooled HIM, formation of MT, biphasic metabolism equation
[3] = target: cDNA-expressed human CYP3A4 (Homo sapiens, UniProt P08684); test: Metabolism of OMT in recombinant human CYP enzymes: CYP3A4; type: in vitro ADME; conditions: OMT 50 μM, 0.08 mg/mL enzyme, NADPH-regenerating system, 37°C, 1.5 hours
Sequence of cDNA-expressed human CYP3A4 (P08684 whole entry, canonical isoform): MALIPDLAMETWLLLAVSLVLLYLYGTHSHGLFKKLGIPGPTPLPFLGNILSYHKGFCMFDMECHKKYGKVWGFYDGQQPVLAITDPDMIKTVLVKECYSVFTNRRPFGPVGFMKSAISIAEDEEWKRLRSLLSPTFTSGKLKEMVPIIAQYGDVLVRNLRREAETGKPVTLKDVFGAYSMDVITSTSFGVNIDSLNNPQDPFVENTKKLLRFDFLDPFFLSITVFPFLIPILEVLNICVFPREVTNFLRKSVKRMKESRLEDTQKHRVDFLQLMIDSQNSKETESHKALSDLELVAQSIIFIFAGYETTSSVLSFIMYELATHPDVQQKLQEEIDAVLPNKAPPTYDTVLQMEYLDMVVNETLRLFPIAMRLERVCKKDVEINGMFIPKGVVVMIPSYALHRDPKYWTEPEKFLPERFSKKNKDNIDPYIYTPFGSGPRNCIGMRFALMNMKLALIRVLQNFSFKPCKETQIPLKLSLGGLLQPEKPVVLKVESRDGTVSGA

[4] = tested on: other cDNA-expressed CYP enzymes (CYP1A1, CYP1A2, CYP1B1, CYP2A6, CYP2B6, CYP2C8, CYP2C19, CYP2D6, CYP2E1, CYP3A5); test: Metabolism of OMT in recombinant human CYP enzymes: other isoforms; type: in vitro ADME; conditions: OMT 50 μM, 0.08 mg/mL enzyme, NADPH-regenerating system, 37°C, 1.5 hours
[5] = tested on: HLMs; test: Effects of different oxygen contents on the metabolism of OMT in HLMs; type: in vitro ADME, human; conditions: OMT 50 μM, enzyme inactivated in boiled water for 2 h, ventilation for 30 s
[6] = tested on: HLMs; test: Identification of OMT metabolite in HLMs; type: in vitro ADME, human; conditions: HLMs and NADPH, 37°C, 1.5 hours; metabolite identified as MT
How it was run: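 Test compound at 50, 100 or 200 μM with pooled human liver microsomes (0.1 mg/mL) in 50 mM KPI pH 7.4 and a glucose-6-phosphate/MgCl2/G6P dehydrogenase system, started with NADP. Controls lacked NADP. Run at 37°C for 1.5 h with shaking, then CH2Cl2 extraction. UPLC and Q-TOF MS (positive ESI); metabolite assigned by chromatographic behaviour and MS fragmentation. Triplicate.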

[7] = oral administration; cited from earlier work

metabolites in the inactivated enzyme test [5]: no metabolites were observed
metabolites found in HLMs [6]: only one metabolite was found in HLMs
Structure (SMILES): O=C1CCC[C@@H]2[C@H]3CCC[N+]4([O-])CCC[C@@H](CN12)[C@@H]34 (stereo partly shown) [OMT, Oxymatrine]
Vmax [1]: 1.49 ± 0.24 nmol/min/mg
Vmax [2]: 0.46 ± 0.05 nmol/min/mg
formation of MT by CYP3A4 [3]: contributed greatly to the formation of MT
formation of MT by other cDNA-expressed CYP enzymes [4]: only a small amount of MT could be detected
oral absolute bioavailability [7]: 6.79%
